# How the values were obtained:
# [1] = Apparent permeability across apical to basolateral side in human Caco-2 cells at 5 uM measured every 15 mins for 1 hr by LC-MS/MS analysis; assay type: ADME, cell-based
# [2] = biological target: RAF proto-oncogene serine/threonine-protein kinase (Homo sapiens, UniProt P04049); experiment: Inhibition of human wild type CRAF using myelin basic protein as substrate in presence of [gamma-33P]ATP incubated for 40 mins by scintillation counting method
# [3] = biological target: Homeodomain-interacting protein kinase 1 (Homo sapiens, UniProt Q86Z02); experiment: Inhibition of HIPK1 (unknown origin) incubated for 1 hr by qPCR analysis
# Method in brief: (§1)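 Competition binding assay. Kinases were either T7-phage-tagged (grown in an E. coli BL21-derived host) or expressed in HEK-293 cells and DNA-tagged. […] Bound kinase was eluted with non-biotinylated ligand and quantified by qPCR.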
# [4] = Tmax in Sprague-Dawley rat at 5 mg/kg, po by LC-MS/MS analysis; assay type: ADME, organism-based; conditions: in vivo
# Method in brief: (§2)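 Male SD rats, 7−8 weeks, 250−300 g, three per group, dosed 5 mg/kg IV or PO. Vehicle was 5% DMSO/40% PEG400/55% water. Rats fasted 16 h before oral dosing. Samples taken every 30 min and measured by LC/MS/MS with carbamazepine as internal standard. Parameters from non-compartmental analysis of plasma concentration–time profiles.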
# [5] = biological target: Mitogen-activated protein kinase 11 (Homo sapiens, UniProt Q15759); experiment: Inhibition of MAPK11 (unknown origin) incubated for 1 hr by qPCR analysis; method in brief: as §1
# Sequence of Mitogen-activated protein kinase 11 (Q15759 whole entry): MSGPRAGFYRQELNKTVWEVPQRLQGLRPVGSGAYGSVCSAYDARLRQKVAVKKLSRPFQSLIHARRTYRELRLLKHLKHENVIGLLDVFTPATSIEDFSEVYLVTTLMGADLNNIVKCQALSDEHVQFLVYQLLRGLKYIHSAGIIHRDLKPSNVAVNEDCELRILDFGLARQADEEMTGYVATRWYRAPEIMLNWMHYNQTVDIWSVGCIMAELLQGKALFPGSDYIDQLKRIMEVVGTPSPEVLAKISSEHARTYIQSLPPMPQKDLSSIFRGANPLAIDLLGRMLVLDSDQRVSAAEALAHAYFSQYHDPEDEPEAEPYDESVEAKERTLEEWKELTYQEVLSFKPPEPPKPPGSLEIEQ
# [6] = Stability in human plasma assessed as parent compound remaining at 10 uM measured after 30 mins by LC-MS analysis; assay type: ADME, cell-free; conditions: read-out: Stability
# Method in brief: (§3)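 About 10 μM compound shaken in human or rat plasma at 37 °C for 30 and 120 min. Acetonitrile added, samples centrifuged at 4 °C, and remaining parent in the supernatant quantified by LC−MS. Procaine and diltiazem run as references.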
# [7] = biological target: Serine/threonine-protein kinase B-raf (Homo sapiens, UniProt P15056); experiment: Inhibition of human wild type BRAF using myelin basic protein as substrate in presence of [gamma-33P]ATP incubated for 40 mins by scintillation counting method
# Method in brief: (§4)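 Radiometric kinase assay run at Reaction Biology. Kinase (5−10 mU) in 25 mM Tris pH 7.5, 0.02 mM EGTA, 10 mM magnesium acetate with 0.66 mg/mL myelin basic protein and [γ-33P]ATP at 1 μM ATP. Reaction started with Mg-ATP and run 40 min at room temperature, then stopped with 3% phosphoric acid. Spotted on P30 filtermat, washed, scintillation counted.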
# [8] = Half life in Sprague-Dawley rat at 5 mg/kg, po by LC-MS/MS analysis; assay type: ADME, organism-based; conditions: in vivo
# Method in brief: (§5)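 Male SD rats (7–8 weeks, 250–300 g), three per group, were dosed at 5 mg/kg i.v. or p.o. in 5% DMSO/40% PEG400/55% water. Rats were fasted 16 h before oral dosing. Serum was sampled every 30 min and measured by LC/MS/MS with carbamazepine as internal standard. Parameters came from non-compartmental analysis.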
# [9] = Oral bioavailability in Sprague-Dawley rat at 5 mg/kg by LC-MS/MS analysis; assay type: ADME, organism-based; conditions: in vivo; method in brief: as §2
# [10] = Stability in rat plasma assessed as parent compound remaining at 10 uM measured after 30 mins by LC-MS analysis; assay type: ADME, cell-free; conditions: read-out: Stability; method in brief: as §3
# [11] = Clearance in Sprague-Dawley rat at 5 mg/kg, iv by LC-MS/MS analysis; assay type: ADME, organism-based; conditions: in vivo; method in brief: as §5
# [12] = Stability in rat plasma assessed as parent compound remaining at 10 uM measured after 120 mins by LC-MS analysis; assay type: ADME, cell-free; conditions: read-out: Stability; method in brief: as §3
# [13] = Acute toxicity in Hsd:athymic nude-Foxn1nu mouse assessed as animal mortality at 500 to 1000 mg/kg; assay type: organism-based; conditions: in vivo, dose 500-1000 mg/kg
# Method in brief: (§6)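 Male Hsd:Athymic Nude-Foxn1nu mice received the compound by injection at five single doses (50, 100, 250, 500 and 1000 mg/kg), with seven animals per dose group.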
# [14] = biological target: Tyrosine-protein kinase ABL1 (Homo sapiens, UniProt P00519); experiment: Inhibition of ABL1 (unknown origin) incubated for 1 hr by qPCR analysis
# Sequence of Tyrosine-protein kinase ABL1 (P00519 whole entry): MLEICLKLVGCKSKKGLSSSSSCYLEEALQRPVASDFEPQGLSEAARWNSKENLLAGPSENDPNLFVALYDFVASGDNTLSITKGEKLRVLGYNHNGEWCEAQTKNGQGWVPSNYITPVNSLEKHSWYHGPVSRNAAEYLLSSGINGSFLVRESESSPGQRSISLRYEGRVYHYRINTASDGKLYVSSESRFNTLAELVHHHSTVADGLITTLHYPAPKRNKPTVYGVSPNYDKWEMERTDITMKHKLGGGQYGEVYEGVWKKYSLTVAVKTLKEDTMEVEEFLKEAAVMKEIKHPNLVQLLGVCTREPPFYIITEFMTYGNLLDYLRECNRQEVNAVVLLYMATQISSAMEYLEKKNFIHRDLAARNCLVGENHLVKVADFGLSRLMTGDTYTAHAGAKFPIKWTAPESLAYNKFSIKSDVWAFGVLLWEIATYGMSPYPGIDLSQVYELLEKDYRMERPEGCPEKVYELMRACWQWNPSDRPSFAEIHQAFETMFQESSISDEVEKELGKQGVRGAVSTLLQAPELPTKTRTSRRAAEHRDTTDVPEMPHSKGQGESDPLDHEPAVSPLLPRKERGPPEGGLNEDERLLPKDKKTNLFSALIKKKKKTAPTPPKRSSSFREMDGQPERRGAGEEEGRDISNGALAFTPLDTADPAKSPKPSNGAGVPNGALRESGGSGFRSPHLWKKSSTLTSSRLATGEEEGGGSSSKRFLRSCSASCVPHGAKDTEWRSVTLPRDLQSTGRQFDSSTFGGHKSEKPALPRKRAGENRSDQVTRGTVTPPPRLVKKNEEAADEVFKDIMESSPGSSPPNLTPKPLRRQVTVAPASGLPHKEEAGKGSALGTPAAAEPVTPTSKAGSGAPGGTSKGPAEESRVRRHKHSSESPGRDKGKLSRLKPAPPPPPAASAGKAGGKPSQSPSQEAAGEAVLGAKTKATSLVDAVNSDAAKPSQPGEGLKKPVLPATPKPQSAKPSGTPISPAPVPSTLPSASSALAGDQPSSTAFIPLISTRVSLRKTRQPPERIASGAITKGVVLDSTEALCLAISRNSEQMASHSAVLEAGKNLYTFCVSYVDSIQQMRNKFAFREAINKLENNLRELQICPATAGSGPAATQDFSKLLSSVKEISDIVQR
# [15] = Stability in human plasma assessed as parent compound remaining at 10 uM measured after 120 mins by LC-MS analysis; assay type: ADME, cell-free; conditions: read-out: Stability; method in brief: as §3
# [16] = biological target: Serine/threonine-protein kinase/endoribonuclease IRE1 (Homo sapiens, UniProt O75460); experiment: Inhibition of ERN1 (unknown origin) incubated for 1 hr by qPCR analysis; method in brief: as §1
# Sequence of Serine/threonine-protein kinase/endoribonuclease IRE1 (O75460 whole entry): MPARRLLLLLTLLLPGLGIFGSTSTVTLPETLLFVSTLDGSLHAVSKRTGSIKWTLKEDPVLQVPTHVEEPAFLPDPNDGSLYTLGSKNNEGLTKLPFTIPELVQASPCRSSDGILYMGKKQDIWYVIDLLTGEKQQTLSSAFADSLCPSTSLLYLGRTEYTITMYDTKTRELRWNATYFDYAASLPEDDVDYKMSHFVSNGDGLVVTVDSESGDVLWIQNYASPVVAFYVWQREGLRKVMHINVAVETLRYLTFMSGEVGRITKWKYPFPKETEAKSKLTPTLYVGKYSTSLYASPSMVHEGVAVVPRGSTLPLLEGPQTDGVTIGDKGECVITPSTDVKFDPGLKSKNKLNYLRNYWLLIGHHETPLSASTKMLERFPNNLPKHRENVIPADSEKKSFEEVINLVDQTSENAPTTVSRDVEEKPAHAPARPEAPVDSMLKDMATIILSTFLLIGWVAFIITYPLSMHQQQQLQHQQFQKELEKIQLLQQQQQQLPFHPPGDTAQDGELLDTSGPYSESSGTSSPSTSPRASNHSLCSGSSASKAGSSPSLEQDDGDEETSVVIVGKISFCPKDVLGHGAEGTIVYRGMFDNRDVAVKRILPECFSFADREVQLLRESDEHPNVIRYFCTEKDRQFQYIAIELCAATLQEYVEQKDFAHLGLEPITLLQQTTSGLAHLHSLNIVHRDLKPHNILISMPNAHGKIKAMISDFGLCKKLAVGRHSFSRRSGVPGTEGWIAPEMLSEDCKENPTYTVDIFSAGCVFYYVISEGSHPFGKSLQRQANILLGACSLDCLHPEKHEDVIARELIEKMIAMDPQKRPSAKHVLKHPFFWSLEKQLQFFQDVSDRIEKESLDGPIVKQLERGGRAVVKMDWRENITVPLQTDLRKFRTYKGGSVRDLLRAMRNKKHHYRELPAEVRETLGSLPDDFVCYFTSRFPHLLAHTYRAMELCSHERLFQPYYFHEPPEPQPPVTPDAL
# [17] = biological target: Mitogen-activated protein kinase 8 (Homo sapiens, UniProt P45983); experiment: Inhibition of MAPK8 (unknown origin) incubated for 1 hr by qPCR analysis; method in brief: as §1
# Sequence of Mitogen-activated protein kinase 8 (P45983 whole entry): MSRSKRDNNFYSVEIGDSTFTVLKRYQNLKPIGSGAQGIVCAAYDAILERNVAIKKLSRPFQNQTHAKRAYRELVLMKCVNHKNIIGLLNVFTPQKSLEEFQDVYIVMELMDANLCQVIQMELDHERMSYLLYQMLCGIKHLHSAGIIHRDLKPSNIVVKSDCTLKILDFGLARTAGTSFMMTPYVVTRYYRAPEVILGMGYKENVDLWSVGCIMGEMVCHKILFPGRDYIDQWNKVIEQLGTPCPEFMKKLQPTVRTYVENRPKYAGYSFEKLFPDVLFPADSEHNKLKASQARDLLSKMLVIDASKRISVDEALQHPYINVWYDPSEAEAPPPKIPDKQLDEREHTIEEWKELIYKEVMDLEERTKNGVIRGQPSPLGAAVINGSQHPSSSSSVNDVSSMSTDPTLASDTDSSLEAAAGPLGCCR
# [18] = Volume of distribution in Sprague-Dawley rat at 5 mg/kg, iv by LC-MS/MS analysis; assay type: ADME, organism-based; conditions: in vivo; method in brief: as §2
# [19] = Half life in Sprague-Dawley rat at 5 mg/kg, iv by LC-MS/MS analysis; assay type: ADME, organism-based; conditions: in vivo; method in brief: as §5
# [20] = biological target: Mitogen-activated protein kinase 14 (Homo sapiens, UniProt Q16539); experiment: Inhibition of MAPK14 (unknown origin) incubated for 1 hr by qPCR analysis; method in brief: as §1
# Sequence of Mitogen-activated protein kinase 14 (Q16539 whole entry): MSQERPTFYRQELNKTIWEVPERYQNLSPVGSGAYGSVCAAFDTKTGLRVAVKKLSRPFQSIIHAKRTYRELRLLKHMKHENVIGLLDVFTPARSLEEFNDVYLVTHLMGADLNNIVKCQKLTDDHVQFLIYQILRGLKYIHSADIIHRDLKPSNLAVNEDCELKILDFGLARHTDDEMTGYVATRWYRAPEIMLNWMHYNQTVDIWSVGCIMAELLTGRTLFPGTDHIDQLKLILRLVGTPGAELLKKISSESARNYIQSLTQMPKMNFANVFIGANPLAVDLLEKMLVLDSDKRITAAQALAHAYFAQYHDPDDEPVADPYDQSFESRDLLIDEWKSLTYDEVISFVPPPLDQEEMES
# [21] = Apparent permeability across basolateral to apical side in human Caco-2 cells at 5 uM measured every 15 mins for 1 hr by LC-MS/MS analysis; assay type: ADME, cell-based
# [22] = Acute toxicity in Hsd:athymic nude-Foxn1nu mouse at 50 to 250 mg/kg; assay type: organism-based; conditions: in vivo, dose 50-250 mg/kg; method in brief: as §6
# [23] = biological target: Mitogen-activated protein kinase kinase kinase 20 (Homo sapiens, UniProt Q9NYL2); experiment: Inhibition of ZAK (unknown origin) incubated for 1 hr by qPCR analysis; method in brief: as §1
# [24] = Cmax in Sprague-Dawley rat at 5 mg/kg, po by LC-MS/MS analysis; assay type: ADME, organism-based; design: route oral, dose 5 mg/kg; conditions: in vivo; method in brief: as §5
# [25] = biological target: Fibroblast growth factor receptor 1 (Homo sapiens, UniProt P11362); experiment: Inhibition of FGFR1 (unknown origin) incubated for 1 hr by qPCR analysis
# [26] = biological target: T1, Receptor-type tyrosine-protein kinase FLT3 (Homo sapiens, UniProt P36888); experiment: Inhibition of FLT3 (unknown origin) incubated for 1 hr by qPCR analysis; method in brief: as §1
# T1 sequence (P36888 whole entry): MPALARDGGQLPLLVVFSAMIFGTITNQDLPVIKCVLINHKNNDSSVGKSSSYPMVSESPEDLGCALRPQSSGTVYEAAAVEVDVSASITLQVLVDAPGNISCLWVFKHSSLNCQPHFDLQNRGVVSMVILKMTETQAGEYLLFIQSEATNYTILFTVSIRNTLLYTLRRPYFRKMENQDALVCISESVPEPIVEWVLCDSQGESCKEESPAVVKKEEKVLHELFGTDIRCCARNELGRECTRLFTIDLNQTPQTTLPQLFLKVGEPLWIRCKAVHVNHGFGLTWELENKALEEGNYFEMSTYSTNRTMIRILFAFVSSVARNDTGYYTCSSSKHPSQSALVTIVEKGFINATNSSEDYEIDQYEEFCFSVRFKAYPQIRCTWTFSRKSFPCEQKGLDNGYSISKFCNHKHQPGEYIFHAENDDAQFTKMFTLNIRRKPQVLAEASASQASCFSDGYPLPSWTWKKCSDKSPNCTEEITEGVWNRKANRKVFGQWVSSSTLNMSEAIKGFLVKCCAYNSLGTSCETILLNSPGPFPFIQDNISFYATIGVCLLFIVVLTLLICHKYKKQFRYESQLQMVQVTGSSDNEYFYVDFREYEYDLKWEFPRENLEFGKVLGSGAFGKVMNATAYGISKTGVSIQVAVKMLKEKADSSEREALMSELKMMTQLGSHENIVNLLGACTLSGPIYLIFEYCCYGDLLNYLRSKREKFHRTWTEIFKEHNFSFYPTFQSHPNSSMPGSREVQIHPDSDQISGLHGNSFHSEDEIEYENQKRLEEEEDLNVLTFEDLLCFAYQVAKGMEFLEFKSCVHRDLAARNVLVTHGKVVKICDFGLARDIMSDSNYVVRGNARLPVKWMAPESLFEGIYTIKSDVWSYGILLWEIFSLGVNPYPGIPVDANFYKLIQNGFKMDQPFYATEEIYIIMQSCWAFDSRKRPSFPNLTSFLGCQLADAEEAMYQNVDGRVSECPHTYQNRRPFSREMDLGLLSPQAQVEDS
# [27] = biological target: Serine/threonine-protein kinase B-raf (Homo sapiens, UniProt P15056, V600E); experiment: Inhibition of human BRAF V600E mutant using myelin basic protein as substrate in presence of [gamma-33P]ATP incubated for 40 mins by scintillation counting method; method in brief: as §4
# Sequence of Serine/threonine-protein kinase B-raf (Homo sapiens, UniProt P15056, V600E) (P15056 2-766 V600E limits assumed): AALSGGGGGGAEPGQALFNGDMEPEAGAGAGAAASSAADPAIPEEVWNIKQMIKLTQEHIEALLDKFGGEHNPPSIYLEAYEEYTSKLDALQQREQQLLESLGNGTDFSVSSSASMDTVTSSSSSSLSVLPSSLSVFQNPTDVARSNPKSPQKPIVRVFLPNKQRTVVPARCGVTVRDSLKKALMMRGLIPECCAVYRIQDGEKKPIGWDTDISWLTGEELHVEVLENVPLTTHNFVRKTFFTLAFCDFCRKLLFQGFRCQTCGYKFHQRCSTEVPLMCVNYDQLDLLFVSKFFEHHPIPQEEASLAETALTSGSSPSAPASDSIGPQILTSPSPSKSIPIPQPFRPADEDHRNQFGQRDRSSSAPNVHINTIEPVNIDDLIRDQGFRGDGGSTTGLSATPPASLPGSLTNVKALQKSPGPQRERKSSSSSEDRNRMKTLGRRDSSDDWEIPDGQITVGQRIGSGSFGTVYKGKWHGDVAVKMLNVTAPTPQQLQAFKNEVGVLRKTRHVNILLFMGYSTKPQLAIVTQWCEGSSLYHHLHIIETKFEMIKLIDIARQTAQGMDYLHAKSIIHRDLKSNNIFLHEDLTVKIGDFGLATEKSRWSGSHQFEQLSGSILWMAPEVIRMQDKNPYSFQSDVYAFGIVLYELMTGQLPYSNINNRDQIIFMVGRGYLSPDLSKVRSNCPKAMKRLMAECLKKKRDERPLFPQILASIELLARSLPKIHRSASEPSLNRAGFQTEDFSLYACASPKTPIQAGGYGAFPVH
# Sequence of RAF proto-oncogene serine/threonine-protein kinase (P04049 whole entry): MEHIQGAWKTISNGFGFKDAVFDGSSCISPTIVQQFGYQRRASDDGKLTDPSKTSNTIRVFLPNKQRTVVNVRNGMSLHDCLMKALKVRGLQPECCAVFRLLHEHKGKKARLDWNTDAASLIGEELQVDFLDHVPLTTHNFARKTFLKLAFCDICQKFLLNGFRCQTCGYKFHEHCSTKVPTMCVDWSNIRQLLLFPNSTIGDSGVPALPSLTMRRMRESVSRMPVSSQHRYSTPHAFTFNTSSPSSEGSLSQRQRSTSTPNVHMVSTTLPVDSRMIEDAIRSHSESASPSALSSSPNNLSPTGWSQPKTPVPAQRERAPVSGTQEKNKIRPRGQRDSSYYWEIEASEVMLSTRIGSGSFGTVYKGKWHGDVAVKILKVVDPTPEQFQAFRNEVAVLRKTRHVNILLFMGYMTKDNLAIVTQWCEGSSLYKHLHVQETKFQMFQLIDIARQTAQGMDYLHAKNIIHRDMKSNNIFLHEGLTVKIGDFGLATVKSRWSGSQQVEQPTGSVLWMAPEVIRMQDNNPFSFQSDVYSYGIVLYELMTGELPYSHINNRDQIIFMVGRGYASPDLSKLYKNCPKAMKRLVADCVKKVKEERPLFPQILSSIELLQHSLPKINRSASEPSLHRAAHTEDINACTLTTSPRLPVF
smiles,measurement,setting,value
CN1CCN(CCNc2nccc(-c3c(-c4cccc(O)c4)nc4sccn34)n2)S1(=O)=O,"Papp A→B at 1 h, 5 µM",[1],14.2 ×10⁻⁶ cm/s
same,IC50,[2],1.12 nM
same,IC50,[3],3780 nM
same,Tmax,[4],2.08 h
same,IC50,[5],820 nM
same,"remaining at 0.5 h, 10 µM",[6],97.2%
same,IC50,[7],2 nM
same,half-life,[8],3.35 h
same,bioavailability,[9],6.59%
same,"remaining at 0.5 h, 10 µM",[10],90.6%
same,clearance,[11],2.07 mL/min/kg
same,"remaining at 2 h, 10 µM",[12],76.6%
same,Activity,[13],Toxic
same,IC50,[14],12400 nM
same,"remaining at 2 h, 10 µM",[15],95.4%
same,IC50,[16],11300 nM
same,IC50,[17],910 nM
same,Vd,[18],0.578 L/kg
same,half-life,[19],1.72 h
same,IC50,[20],1020 nM
same,"Papp B→A at 1 h, 5 µM",[21],21.8 ×10⁻⁶ cm/s
same,Activity,[22],Non-Toxic
same,IC50,[23],9010 nM
same,Cmax,[24],96.9 ng/mL
same,IC50,[25],13500 nM
same,IC50,[26],1510 nM
same,IC50,[27],0.07 nM
